In ChEMBL document CHEMBL3046654, “Penoxsulam--structure-activity relationships of triazolopyrimidine sulfonamides” (Bioorg Med Chem, 2009):

Legend:
Echinochloa crus-galli [1] = assay: Post-emergence herbicidal activity against three-leaf stage Echinochloa crus-galli (barnyard grass) under green-house condition by water injection treatment method; assay type: functional
Outline: (§1)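 Greenhouse paddy test. Seed was sown on saturated Metro Mix, covered with about 0.5 cm mix and held 48 h dark at 30 °C, 95% RH; about 15 d from seed soaking to treatment. Treatment solution was injected into the water. Rates were set per pot surface area, with serial rates made by halving the volume delivered. Held at 16 h day length, 29 °C.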

[2] = test system: Schoenoplectiella juncoides; assay: Post-emergence herbicidal activity against three-leaf stage Schoenoplectiella juncoides under green-house condition by water injection treatment method; assay type: functional; outline: as §1
Cyperus difformis = assay: Post-emergence herbicidal activity against three-leaf stage Cyperus difformis under green-house condition by water injection treatment method; assay type: functional; outline: as §1
Pontederia vaginalis [3] = assay: Post-emergence herbicidal activity against three-leaf stage Monochoria vaginalis under green-house condition by water injection treatment method; assay type: functional; outline: as §1
Oryza sativa [4] = assay: Phytotoxicity against three-leaf stage Oryza sativa (rice) under green-house condition by water injection treatment method; assay type: organism-based; outline: as §1
Echinochloa crus-galli [5] = assay: Post-emergence herbicidal activity against three-leaf stage Echinochloa crus-galli (barnyard grass) under field condition by water injection treatment method; assay type: functional
Outline: (§2)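 Field trials: water-injected treatment applied to transplanted japonica rice and to weeds at the three-leaf stage, under rice-growing conditions in several countries.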

Oryza sativa [6] = assay: Phytotoxicity against two to three-leaf stage indica Oryza sativa (rice) under field condition by foliar application method; assay type: organism-based; settings: in vivo
[7] = test system: Schoenoplectiella juncoides; assay: Post-emergence herbicidal activity against three-leaf stage Schoenoplectiella juncoides under field condition by water injection treatment method; assay type: functional; outline: as §2
Pontederia vaginalis [8] = assay: Post-emergence herbicidal activity against three-leaf stage Monochoria vaginalis under field condition by water injection treatment method; assay type: functional; outline: as §2
Oryza sativa [9] = assay: Phytotoxicity against three-leaf stage Oryza sativa (rice) under field condition by water injection treatment method; assay type: organism-based; outline: as §2
[10] = test system: Schoenoplectiella juncoides; assay: Post-emergence herbicidal activity against two to three-leaf stage Schoenoplectiella juncoides under field condition by foliar application method; assay type: functional
Echinochloa crus-galli [11] = assay: Post-emergence herbicidal activity against 2-3-leaf stage Echinochloa crus-galli (barnyard grass) under field condition by foliar application method; assay type: functional
Avena fatua = assay: Post-emergence herbicidal activity against Avena fatua compound treated as foliar application measured after 2 weeks; assay type: functional
Outline: (§3)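 Greenhouse post-emergence foliar screen in 64 cm² pots. Seed treatments were used on some species to aid germination. Plants were grown 7–21 days at 23–29 °C day/22–28 °C night under a 15 h photoperiod. Sprayed at 2–12 cm height and the 1–4 true leaf stage.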

Datura stramonium = assay: Post-emergence herbicidal activity against Datura stramonium compound treated as foliar application measured after 2 weeks; assay type: functional; outline: as §3
Fallopia convolvulus = assay: Post-emergence herbicidal activity against Fallopia convolvulus compound treated as foliar application measured after 2 weeks; assay type: functional; outline: as §3
Helianthus = assay: Post-emergence herbicidal activity against Helianthus spp. compound treated as foliar application measured after 2 weeks; assay type: functional; outline: as §3
[12] = Inhibition of acetolactatae synthase; settings: read-out: I50
Outline: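 Barley ALS: etiolated shoots of 5–6 d old Hector Spring barley homogenized at 0–4 °C in 20 mM HEPES pH 7.2, 1 mM EDTA, 5 mM DTT, then 33% (NH4)2SO4 cut. Reaction: 20 mM HEPES pH 7.2, 5 mM MgCl2, 0.25 mM TPP, FAD, 22.5 mM pyruvate, 0.7% DMSO final, 37 °C, 30 min. Acid decarboxylation to acetoin, then creatine/1-naphthol colour read at 530 nm. Reported as I50 (nM).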

Xanthium strumarium = assay: Post-emergence herbicidal activity against Xanthium strumarium (cocklebur) compound treated as foliar application measured after 2 weeks; assay type: functional; outline: as §3
Abutilon theophrasti = assay: Post-emergence herbicidal activity against Abutilon theophrasti (velvetleaf) compound treated as foliar application measured after 2 weeks; assay type: functional; outline: as §3
Chenopodium album = assay: Post-emergence herbicidal activity against Chenopodium album compound treated as foliar application measured after 2 weeks; assay type: functional; outline: as §3
Oryza sativa [13] = assay: Phytotoxicity against Oryza sativa (rice); assay type: organism-based; settings: in vivo
Stellaria media = assay: Post-emergence herbicidal activity against Stellaria media compound treated as foliar application measured after 2 weeks; assay type: functional; outline: as §3
Setaria faberi = assay: Post-emergence herbicidal activity against Setaria faberi (Giant Foxtail) compound treated as foliar application measured after 2 weeks; assay type: functional; outline: as §3
Digitaria sanguinalis = assay: Post-emergence herbicidal activity against Digitaria sanguinalis (hairy crabgrass) compound treated as foliar application measured after 2 weeks; assay type: functional; outline: as §3
Ipomoea = assay: Post-emergence herbicidal activity against Ipomoea spp. compound treated as foliar application measured after 2 weeks; assay type: functional; outline: as §3
Veronica hederifolia = assay: Post-emergence herbicidal activity against Veronica hederifolia compound treated as foliar application measured after 2 weeks; assay type: functional; outline: as §3
Ipomoea hederacea = assay: Post-emergence herbicidal activity against Ipomoea hederacea (ivy-leaved morning glory) compound treated as foliar application measured after 2 weeks; assay type: functional; outline: as §3
Sorghum halepense = assay: Post-emergence herbicidal activity against Sorghum halepense (Johnson grass) compound treated as foliar application measured after 2 weeks; assay type: functional; outline: as §3
Amaranthus retroflexus = assay: Post-emergence herbicidal activity against Amaranthus retroflexus compound treated as foliar application measured after 2 weeks; assay type: functional; outline: as §3
Echinochloa crus-galli [14] = assay: Post-emergence herbicidal activity against Echinochloa crus-galli (barnyard grass) compound treated as foliar application measured after 2 weeks; assay type: functional; outline: as §3
Alopecurus = assay: Post-emergence herbicidal activity against Alopecurus spp. compound treated as foliar application measured after 2 weeks; assay type: functional; outline: as §3
Echinochloa crus-galli [15] = assay: Post-emergence herbicidal activity against 3-4-leaf stage Echinochloa crus-galli (barnyard grass) under field condition by foliar application method; assay type: functional
Sesbania herbacea = assay: Post-emergence herbicidal activity against three to four-leaf stage Sesbania herbacea under field condition by foliar application method; assay type: functional
Oryza sativa [16] = assay: Phytotoxicity against three to four-leaf stage japonica Oryza sativa (rice) under field condition by foliar application method; assay type: organism-based; settings: in vivo

SMILES	GR80 (Echinochloa crus-galli [1])	GR80 [2]	GR80 (Cyperus difformis)	GR80 (Pontederia vaginalis [3])	GR20 (Oryza sativa [4])	GR80 (Avena fatua)	GR80 (Datura stramonium)	GR80 (Fallopia convolvulus)	GR80 (Helianthus)	GR80 (Xanthium strumarium)	GR80 (Abutilon theophrasti)	GR80 (Chenopodium album)	GR20 (Oryza sativa [13])	GR80 (Stellaria media)	GR80 (Setaria faberi)	GR80 (Digitaria sanguinalis)	GR80 (Ipomoea)	GR80 (Veronica hederifolia)	GR80 (Ipomoea hederacea)	GR80 (Sorghum halepense)	other results
COc1cnc(OC)n2nc(NS(=O)(=O)c3c(OCC(F)(F)F)cccc3C(F)(F)F)nc12	19 gAi/ha	21 gAi/ha	36 gAi/ha	5 gAi/ha	51 gAi/ha																
COc1cnc(OC)n2nc(NS(=O)(=O)c3c(OC(CF)CF)cccc3C(F)(F)F)nc12	14 gAi/ha	9 gAi/ha	31 gAi/ha	1 gAi/ha	140 gAi/ha																GR80 (Echinochloa crus-galli [5]): 35 gAi/ha; GR10 (Oryza sativa [6]): > 70 gAi/ha; GR80 [7]: 15 gAi/ha; GR80 (Pontederia vaginalis [8]): 12 gAi/ha; GR10 (Oryza sativa [9]): 70 gAi/ha; GR80 [10]: 20 gAi/ha; GR80 (Echinochloa crus-galli [11]): 15 gAi/ha
COc1nccc2nc(NS(=O)(=O)c3c(Cl)cccc3Cl)nn12						500 ppm	475 ppm	475 ppm	475 ppm	475 ppm	475 ppm	475 ppm	500 ppm	475 ppm	500 ppm	500 ppm	475 ppm	475 ppm	475 ppm	500 ppm	IC50 [12]: 1040 nM; GR80 (Amaranthus retroflexus): 475 ppm; GR80 (Echinochloa crus-galli [14]): 500 ppm; GR80 (Alopecurus): 500 ppm
COc1cnc(OC)n2nc(NS(=O)(=O)c3c(Cl)cccc3Cl)nc12						8 ppm	2 ppm	2 ppm	2 ppm	2 ppm	2 ppm	2 ppm	8 ppm	2 ppm	8 ppm	8 ppm	2 ppm	2 ppm	2 ppm	8 ppm	IC50 [12]: 0.6 nM; GR80 (Amaranthus retroflexus): 2 ppm; GR80 (Echinochloa crus-galli [14]): 4 ppm; GR80 (Alopecurus): 8 ppm
CCOc1cccc(C(F)(F)F)c1S(=O)(=O)Nc1nc2c(OC)cnc(OC)n2n1	1 gAi/ha	3 gAi/ha		1 gAi/ha	1 gAi/ha	191 ppm	2 ppm	2 ppm	2 ppm	2 ppm	2 ppm	2 ppm	250 ppm	2 ppm	191 ppm	191 ppm	2 ppm	2 ppm	2 ppm	191 ppm	GR80 (Amaranthus retroflexus): 2 ppm; GR80 (Echinochloa crus-galli [14]): 4 ppm; GR80 (Alopecurus): 191 ppm
COc1cnc(OC)n2nc(NS(=O)(=O)c3c(OCCF)cccc3C(F)(F)F)nc12	10 gAi/ha	9 gAi/ha	8 gAi/ha	5.2 gAi/ha	14 gAi/ha	66 ppm	6 ppm	6 ppm	6 ppm	6 ppm	6 ppm	6 ppm	250 ppm	6 ppm	66 ppm	66 ppm	6 ppm	6 ppm	6 ppm	66 ppm	GR80 (Echinochloa crus-galli [15]): 12 gAi/ha; GR80 (Echinochloa crus-galli [5]): 19 gAi/ha; GR10 (Oryza sativa [6]): > 70 gAi/ha; GR80 [7]: 5 gAi/ha; GR80 (Pontederia vaginalis [8]): 4.4 gAi/ha; GR10 (Oryza sativa [9]): 8 gAi/ha; GR80 [10]: 4 gAi/ha; GR80 (Echinochloa crus-galli [11]): 5 gAi/ha; GR80 (Sesbania herbacea): 10 gAi/ha; GR10 (Oryza sativa [16]): 12 gAi/ha; GR80 (Amaranthus retroflexus): 6 ppm; GR80 (Echinochloa crus-galli [14]): 1 ppm; GR80 (Alopecurus): 66 ppm
COc1cnc(OC)n2nc(NS(=O)(=O)c3c(OCC(F)F)cccc3C(F)(F)F)nc12 [PENOXSULAM]	12 gAi/ha	12 gAi/ha	14 gAi/ha	<2 gAi/ha	75 gAi/ha																GR80 (Echinochloa crus-galli [15]): 9 gAi/ha; GR80 (Echinochloa crus-galli [5]): 26 gAi/ha; GR10 (Oryza sativa [6]): > 70 gAi/ha; GR80 [7]: 9 gAi/ha; GR80 (Pontederia vaginalis [8]): 6 gAi/ha; GR10 (Oryza sativa [9]): 35 gAi/ha; GR80 [10]: 6 gAi/ha; GR80 (Echinochloa crus-galli [11]): 7 gAi/ha; GR80 (Sesbania herbacea): 7 gAi/ha; GR10 (Oryza sativa [16]): 65 gAi/ha
